The record followed here is ChEMBL document CHEMBL2440008, “Identification of 2-aminooxazole amides as acyl-CoA: diacylglycerol acyltransferase 1 (DGAT1) inhibitors through scaffold hopping strategy” (Bioorg Med Chem Lett, 2013).

Converted amounts (≈) assume the structure as drawn.

Series [1] addresses T1, Diacylglycerol O-acyltransferase 1 (Mus musculus, UniProt Q9Z2A7).
T1 sequence (Q9Z2A7 whole entry): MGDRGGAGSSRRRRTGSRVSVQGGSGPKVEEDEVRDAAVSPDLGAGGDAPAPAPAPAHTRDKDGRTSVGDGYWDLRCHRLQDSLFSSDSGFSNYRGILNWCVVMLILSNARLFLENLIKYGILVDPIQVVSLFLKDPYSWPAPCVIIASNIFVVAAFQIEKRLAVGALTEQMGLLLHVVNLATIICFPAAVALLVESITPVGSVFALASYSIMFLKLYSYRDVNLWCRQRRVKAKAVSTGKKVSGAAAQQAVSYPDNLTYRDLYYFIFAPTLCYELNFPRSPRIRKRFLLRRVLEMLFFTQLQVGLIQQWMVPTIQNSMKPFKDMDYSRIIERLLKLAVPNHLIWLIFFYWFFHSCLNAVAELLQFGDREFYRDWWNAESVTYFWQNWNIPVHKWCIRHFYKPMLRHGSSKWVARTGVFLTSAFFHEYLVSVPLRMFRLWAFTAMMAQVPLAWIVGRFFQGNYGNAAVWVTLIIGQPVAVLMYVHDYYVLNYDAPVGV
The experiment in a line: Inhibition of mouse DGAT-1.

Series [2] has as its target T2, Cytochrome P450 2D6 (Homo sapiens, UniProt P10635). The series can be described thus: Inhibition of CYP2D6 (unknown origin) preincubated prior to substrate addition. Format: ADME.
Target sequence in this assay (P10635 whole entry): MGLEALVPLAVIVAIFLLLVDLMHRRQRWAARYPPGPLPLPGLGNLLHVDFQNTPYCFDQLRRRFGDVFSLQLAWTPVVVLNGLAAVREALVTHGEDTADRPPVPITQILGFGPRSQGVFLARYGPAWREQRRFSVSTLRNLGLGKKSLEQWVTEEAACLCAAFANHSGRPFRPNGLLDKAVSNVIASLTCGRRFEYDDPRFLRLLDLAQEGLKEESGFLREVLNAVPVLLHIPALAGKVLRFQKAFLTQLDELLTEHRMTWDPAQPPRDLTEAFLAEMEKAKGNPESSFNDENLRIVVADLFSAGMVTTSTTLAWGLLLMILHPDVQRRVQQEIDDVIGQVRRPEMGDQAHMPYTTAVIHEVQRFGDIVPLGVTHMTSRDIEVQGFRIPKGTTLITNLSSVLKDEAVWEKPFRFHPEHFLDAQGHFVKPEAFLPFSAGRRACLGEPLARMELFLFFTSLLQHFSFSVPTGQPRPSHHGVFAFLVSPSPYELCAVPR
The target in series [3] is T3, Cytochrome P450 3A4 (Homo sapiens, UniProt P08684). The series can be described thus: Inhibition of CYP3A4 (unknown origin) preincubated prior to substrate addition. Format: ADME.
T3 sequence (P08684 whole entry): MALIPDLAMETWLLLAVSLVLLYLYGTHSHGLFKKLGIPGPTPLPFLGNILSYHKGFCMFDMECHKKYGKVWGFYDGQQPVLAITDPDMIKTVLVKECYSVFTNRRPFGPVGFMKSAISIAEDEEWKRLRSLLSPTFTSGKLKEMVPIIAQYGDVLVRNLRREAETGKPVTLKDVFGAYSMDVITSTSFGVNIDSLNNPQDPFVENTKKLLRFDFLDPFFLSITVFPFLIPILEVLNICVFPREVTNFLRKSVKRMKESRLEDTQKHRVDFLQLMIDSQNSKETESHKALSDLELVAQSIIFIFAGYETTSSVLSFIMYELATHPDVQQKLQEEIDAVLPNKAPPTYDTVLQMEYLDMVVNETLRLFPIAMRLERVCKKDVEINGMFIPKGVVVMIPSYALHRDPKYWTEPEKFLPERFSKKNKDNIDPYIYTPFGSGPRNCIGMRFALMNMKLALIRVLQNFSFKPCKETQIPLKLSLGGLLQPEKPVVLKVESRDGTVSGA
Series [4] concerns the target T3, Cytochrome P450 3A4. The series can be described thus: Inhibition of CYP3A4 (unknown origin) coincubated with substrate. Format: ADME.
Series [5] is described as follows: Solubility of the compound. Format: physicochemical.
Series [6] deals with T4, Cytochrome P450 2C9 (Homo sapiens, UniProt P11712). The experiment in a line: Inhibition of CYP2C9 (unknown origin) preincubated prior to substrate addition. Format: ADME.
T4 sequence (P11712 whole entry): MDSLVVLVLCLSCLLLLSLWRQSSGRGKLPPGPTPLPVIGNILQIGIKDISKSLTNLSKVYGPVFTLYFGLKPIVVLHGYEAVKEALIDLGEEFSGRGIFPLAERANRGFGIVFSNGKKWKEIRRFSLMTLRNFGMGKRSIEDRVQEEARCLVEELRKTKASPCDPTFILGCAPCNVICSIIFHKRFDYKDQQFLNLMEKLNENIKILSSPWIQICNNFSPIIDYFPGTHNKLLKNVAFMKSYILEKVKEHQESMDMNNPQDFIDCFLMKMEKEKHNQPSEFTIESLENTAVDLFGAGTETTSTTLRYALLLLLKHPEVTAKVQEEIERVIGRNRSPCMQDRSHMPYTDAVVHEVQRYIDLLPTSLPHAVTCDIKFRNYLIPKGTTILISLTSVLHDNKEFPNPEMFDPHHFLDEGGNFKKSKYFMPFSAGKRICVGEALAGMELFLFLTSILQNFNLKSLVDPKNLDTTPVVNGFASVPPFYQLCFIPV
The nature of series [7]: Plasma protein binding (unknown origin). The conditions noted are these: read-out: PPB (converted). Format: ADME, cell-free.
The nature of series [8]: Clearance in human hepatocytes measured per 10^6 cells. The conditions noted are these: read-out: CLH. Format: ADME, cell-based, Hepatocyte.
Series [9] has as its system Mus musculus. The series can be described thus: Antidyslipidemic activity in C57BL/6J mouse postprandial triglyceridemia model assessed as reduction in plasma triglyceride level at 10 mg/kg, po treated 15 mins prior to corn oil-challenge measured after 2 hrs by colorimetric method relative to control. Format: functional. More on the design: scale not given: the % may be the effect or the level left. The method in brief:
(§1)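 Male C57BL/6J mice fasted overnight; oral dose in 20% hydroxypropyl-b-cyclodextrin vehicle (vehicle alone for controls) 15 min before 0.25 mL corn oil challenge at time 0. Terminal blood taken by heart puncture under anesthesia at 2 h; plasma triglycerides measured colorimetrically by enzymatic TG reagent with absorbance read on a microplate reader, compared with vehicle-treated controls.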

For another series, the target named is hERG (Homo sapiens, UniProt Q12809). The experiment in a line: Inhibition of human ERG at 10 uM relative to control.
Chain of hERG (Q12809 whole entry): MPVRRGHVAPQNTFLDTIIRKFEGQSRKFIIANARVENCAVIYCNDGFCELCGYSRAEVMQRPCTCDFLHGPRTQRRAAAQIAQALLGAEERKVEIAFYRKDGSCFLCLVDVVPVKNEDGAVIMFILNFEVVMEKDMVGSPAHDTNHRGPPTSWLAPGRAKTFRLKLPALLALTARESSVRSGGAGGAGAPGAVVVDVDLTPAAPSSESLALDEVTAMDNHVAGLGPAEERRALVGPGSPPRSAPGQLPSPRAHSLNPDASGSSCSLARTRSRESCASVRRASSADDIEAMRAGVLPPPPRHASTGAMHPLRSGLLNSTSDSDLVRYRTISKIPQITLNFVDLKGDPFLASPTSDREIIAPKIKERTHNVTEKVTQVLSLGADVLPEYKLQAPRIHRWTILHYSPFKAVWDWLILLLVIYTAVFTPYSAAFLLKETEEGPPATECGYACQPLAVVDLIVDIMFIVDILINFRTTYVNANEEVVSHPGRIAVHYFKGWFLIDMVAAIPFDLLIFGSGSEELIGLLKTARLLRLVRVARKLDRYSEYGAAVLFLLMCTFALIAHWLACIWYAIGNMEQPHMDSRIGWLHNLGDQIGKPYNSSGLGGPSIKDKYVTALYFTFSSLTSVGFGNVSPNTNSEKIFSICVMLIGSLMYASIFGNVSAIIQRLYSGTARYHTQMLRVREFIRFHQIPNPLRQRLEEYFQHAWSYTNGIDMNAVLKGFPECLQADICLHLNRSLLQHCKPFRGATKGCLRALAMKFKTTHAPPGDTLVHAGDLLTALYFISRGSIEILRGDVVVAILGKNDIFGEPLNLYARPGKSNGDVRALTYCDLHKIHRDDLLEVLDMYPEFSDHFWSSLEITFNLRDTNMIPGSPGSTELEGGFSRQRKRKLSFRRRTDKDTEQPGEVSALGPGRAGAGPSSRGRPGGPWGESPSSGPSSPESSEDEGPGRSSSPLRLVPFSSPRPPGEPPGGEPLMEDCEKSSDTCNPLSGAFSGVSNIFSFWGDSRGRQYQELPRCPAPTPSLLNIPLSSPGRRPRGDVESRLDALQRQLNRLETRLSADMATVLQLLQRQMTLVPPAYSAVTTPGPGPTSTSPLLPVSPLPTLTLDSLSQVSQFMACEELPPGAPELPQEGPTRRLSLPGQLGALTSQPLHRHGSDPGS
Series [10] addresses T4, Cytochrome P450 2C9. The experiment in a line: Inhibition of CYP2C9 (unknown origin) coincubated with substrate. Format: ADME.
The target of series [11] is T2, Cytochrome P450 2D6. The series can be described thus: Inhibition of CYP2D6 (unknown origin) coincubated with substrate.
Target sequence in this assay (P10635 whole entry, looked up): as the sequence (P10635 whole entry) above
Series [12] can be described thus: AUC in po dosed rat. The conditions noted are these: plasma. Format: ADME, organism-based.
The subject of series [13] is Mus musculus. The experiment in a line: Antidyslipidemic activity in C57BL/6J mouse postprandial triglyceridemia model assessed as reduction in plasma triglyceride level at 3 mg/kg, po treated 15 mins prior to corn oil-challenge measured after 2 hrs by colorimetric method relative to control. Format: functional. On the set-up: scale not given: the % may be the effect or the level left. An outline of the steps:
as §1

For `CC(C)OC(=O)N1CCN(c2ccc(NC(=O)c3oc(N4CCCCC4)nc3C(F)(F)F)cn2)CC1`, the half-inhibitory concentration (IC50) in series [1] was 1.2 µM; against Cytochrome P450 2D6 [2], more than 20 µM; against Cytochrome P450 3A4 [3] it was more than 20 µM; at Cytochrome P450 3A4 [4], more than 20 µM; against Cytochrome P450 2C9 [6], more than 20 µM; on Cytochrome P450 2C9 [10], more than 20 µM. For the same compound, the IC50 on Cytochrome P450 2D6 [11] was more than 20 µM. The compound further gave a solubility in series [5] of 100 µM (≈ 51.1 µg/mL). In addition, the fraction unbound in series [7] was 0.004. Besides, the hepatocyte CLint in series [8] is 24.2 µL/min/1e6 cells. In addition, in the series on Mus musculus [9], the Activity was -12%. In addition, the inhibition at 10 µM at hERG amounted to 40%. This compound also displayed an AUC in series [12] of 69 µM·h.
Take `O=C(Nc1ccc(N2CCN(C(=O)OC3CCCC3)CC2)nc1)c1oc(N2CCCCC2)nc1C(F)(F)F`: the Activity in the series on Mus musculus [9] is given as -27%.
As for `O=C(Nc1ccc(N2CCN(C(=O)Oc3ccccc3Cl)CC2)nc1)c1oc(N2CCCCC2)nc1C(F)(F)F`, in [1], the IC50 came to 1.39 µM.
As to `O=C(Nc1ccc(N2CCN(C(=O)Nc3ccccc3Cl)CC2)nc1)c1oc(N2CCCCC2)nc1C(F)(F)F`, the half-inhibitory concentration (IC50) in series [1] is 0.026 µM; on Cytochrome P450 2D6 [2] it was more than 20 µM; on Cytochrome P450 3A4 [3] it was 5 µM; on Cytochrome P450 3A4 [4], more than 20 µM; on Cytochrome P450 2C9 [6] it was 9.7 µM; at Cytochrome P450 2C9 [10], 6.4 µM. Besides, the IC50 at Cytochrome P450 2D6 [11] was more than 20 µM. Also, the concentration in solution in [5] (solubility) came to 10 µM (≈ 5.78 µg/mL). The fraction unbound in series [7] was 0.001. For the same compound, the Activity in the series with Mus musculus [13] was -28%; in the series on Mus musculus [9], -63%. In addition, the hepatocyte CLint in [8] came out at 16.9 µL/min/1e6 cells. Further, the AUC in [12] was found to be 25 µM·h.
Turning to `O=C(Nc1ccc(N2CCCN(C(=O)Nc3ccccc3Cl)CC2)nc1)c1oc(N2CCCCC2)nc1C(F)(F)F`, the IC50 in [1] was 0.134 µM.
On to `O=C(Nc1ccc(N2CCN(c3ncccc3Cl)CC2)nc1)c1oc(N2CCCCC2)nc1C(F)(F)F`, for which half-maximal inhibition in [1] (IC50) required 2.27 µM.
As to `COCCN(C)c1ccc(NC(=O)c2oc(-c3ccccc3)nc2C(F)(F)F)cn1`, in series [1], the IC50 amounted to 2.85 µM. In series [12], this compound came in with an AUC of 12.7 µM·h.
